Experimental data collected from several papers.
Each line is one published result; the experiments were not run side by side. pIC50: −log10 of the molar value.
Cell line: K562
Observed: cell growth or viability

SMILES	test	setting	pIC50
c1ccc(-c2cc(CNc3cccc4cccnc34)on2)nc1	MTS	72 h	4.10
COc1ccc(Nc2ncnc3c2ncn3Cc2ccc(C(=O)NO)cc2)cc1	MTT	72 h	5.43
Cc1sc2c(c1C)C(c1ccc(Cl)cc1)=N[C@@H](CC(=O)NCCCCNC(=O)COc1cccc3c1C(=O)N(C1CCC(=O)NC1=O)C3=O)c1nnc(C)n1-2 (some centres unmarked)	CCK-8	72 h	6.14
CN1CCC(NC2CCc3[nH]c4c(C(N)=O)ccc(-c5ccccc5Cl)c4c3C2)CC1 (centres unmarked)	–	96 h	7.67
O=C(NO)c1ccc(Cn2cnc3c(Nc4ccc(F)c(Cl)c4)ncnc32)cc1	MTT	72 h	5.13
O=c1cc(OCc2cc(-c3ccc(C(F)(F)F)cc3)no2)c2ccccc2o1	MTS	72 h	< 4.00
O=C(NO)c1ccc(Cn2cnc3c(Nc4ccc(Cl)cc4)ncnc32)cc1	MTT	72 h	4.86
CC(C)=CCc1ncc(/C=C2\NC(=O)[C@H](C(C)C)NC2=O)[nH]1	MTT	–	< 4.82
N/C(=N\O)c1ccc(-c2cc(CNc3cccc4cccnc34)on2)cc1	MTS	72 h	4.06
COc1cccc2c1C(=O)c1c(O)c3c(c(O)c1C2=O)C[C@@](O)(C(=O)CO)C[C@@H]3O[C@H]1C[C@H](N)[C@H](O)[C@H](C)O1	–	–	6.89
C=CC(C)(C)c1[nH]cnc1/C=C1/NC(=O)[C@H](C(C)C)NC1=O	MTT	–	5.75
